The source made the active and inactive calls. The calls are words filed in the database; no cut-off is given here.
Experiments:
NCI-H929 [1] = assay: Cytotoxicity against human NCI-H929 cells assessed as reduction in cell viability at 0.3125 to 10 micromol/L after 48 hrs by MTS assay; format: functional, cell-based; settings: dose 0.3125-10 µmol/L
Method in brief: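 Seven myeloma lines (MM.1S, H929, OPM2/BTZ among them) exposed to TAS-117 at increasing concentrations up to 10 μmol/L for 48 h. Viability read by MTS against an untreated control; mean ± SD of triplicates.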

MM1.S [2] = assay: Synergistic activity against human MM.1S cells assessed as combination index […] compound addition at 0.125 uM incubated for 48 hrs by […]; format: functional
Method in brief: (§1)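 Cells were exposed to the EZH2/EZH1 inhibitor (UNC1999 or GSK126) for 72 h in total, with the Akt inhibitor added for the last 48 h. Viability was read by MTS assay relative to untreated control cells, in triplicate. The combination index for each dose pair came from isobologram analysis.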

MM1.S [3] = assay: Synergistic activity against human MM.1S cells assessed as combination index […] at 0.5 uM incubated for 48 hrs by MTT assay; format: functional; method in brief: as §1
OPM-2/BTZ = assay: Synergistic activity against human OPM-2/BTZ cells assessed as combination index preincubated in presence of 5 uM GSK126 for 72 hrs followed by compound addition at 0.5 uM incubated for 48 hrs by MTT assay; format: functional
OPM-2 [4] = assay: Synergistic activity against human OPM-2 cells assessed as combination index preincubated in presence of 1.25 uM GSK126 for 72 hrs followed by compound addition at 1.25 uM incubated for 48 hrs by MTT assay; format: functional
OPM-2 [5] = assay: Synergistic activity against human OPM-2 cells assessed as combination index preincubated in presence of 2.5 uM GSK126 for 72 hrs followed by compound addition at 1.25 uM incubated for 48 hrs by MTT assay; format: functional
MM1.S [6] = assay: Induction of apoptosis in human MM1.S cells assessed as late apoptotic cells at 2 micromol/L incubated for 12 hrs by annexin V/PI staining based flow cytometry (reference value: 3.6%); format: functional; settings: dose 2 µmol/L, at 2 µM
NCI-H929 [7] = assay: Upregulation of CDKN1B mRNA expression in human NCI-H929 cells at 1 micromol/L after 24 hrs by qRT-PCR analysis; format: functional, cell-based; settings: dose 1.0 µmol/L
Method in brief: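 Cells were exposed to 1 μmol/L TAS-117 for 24 h. mRNA of FOXO3, FOXO4, BIM and CDKN1B was measured by qRT-PCR in H929 cells. Fold change is relative to the untreated control after normalization to GAPDH. Data are SD of triplicates.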

NCI-H929 [8] = assay: Induction of apoptosis in human NCI-H929 cells assessed as live cells at 2 micromol/L incubated for 12 hrs by annexin V/PI staining based flow cytometry (reference value: 95.6%); format: functional; settings: dose 2 µmol/L, at 2 µM

C[C@]1(O)C[C@@](N)(c2ccc(-c3nc4n(c3-c3ccccc3)COc3ccncc3-4)cc2)C1 [PIFUSERTIB]
Activity (NCI-H929 [1]): Active
CI (MM1.S [2]): 0.751
CI (MM1.S [3]): 1.03
CI (OPM-2/BTZ): 1.112
CI (OPM-2 [4]): 1.29
CI (OPM-2 [5]): 1.462
Activity (MM1.S [6]): 4.57%
Activity (NCI-H929 [7]): Active
Activity (NCI-H929 [8]): 91.7%
